NR2E3 ag-1 – agonists of human nuclear receptor NR2E3; inhibition of corepressor binding, % at 4.78 µM; Q9Y5X4; GST-NR2E3/biotin-RetCOR TR-FRET, 1536-well; 320,000 tested, 0.12% active;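 active = percent inhibition above the cutoff of mean plus 3 SD of all tested compounds, set per screening campaign, cut at about 20% in these data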;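 note: 0% = DMSO wells and 100% = biotin wells as full block of FRET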
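Assay system: NR2E3–RetCOR corepressor complex. Quantity: 1.35 nM GST-NR2E3. Buffer or medium: pH 7.5 Tris-based buffer. Reagent: biotinylated RetCOR corepressor at 7 nM final. Schedule: 5 h at 4 °C. Detection: TR-FRET, emission read at 617 and 671 nm. Replicates: one well per compound, singlicate testing.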
GalR3 antagonist – antagonists of human GalR3; O60755; HEK293 GalR3-CNG cAMP membrane potential fluorescence; galR3 body fused to GalR1 C-terminus; inhibition, % at 3 µM; 360,000 tested, 0.44% active;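 active = inhibition above the screen-wide average plus 3 SD, cut at about 13% in these data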;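 note: forskolin and galanin both at EC90 stimulate the cells; cAMP rise reported by CNG channel membrane potential dye signal; 0% = forskolin plus galanin with DMSO and 100% = forskolin alone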
Target sequence (O60755 1-299 limits assumed): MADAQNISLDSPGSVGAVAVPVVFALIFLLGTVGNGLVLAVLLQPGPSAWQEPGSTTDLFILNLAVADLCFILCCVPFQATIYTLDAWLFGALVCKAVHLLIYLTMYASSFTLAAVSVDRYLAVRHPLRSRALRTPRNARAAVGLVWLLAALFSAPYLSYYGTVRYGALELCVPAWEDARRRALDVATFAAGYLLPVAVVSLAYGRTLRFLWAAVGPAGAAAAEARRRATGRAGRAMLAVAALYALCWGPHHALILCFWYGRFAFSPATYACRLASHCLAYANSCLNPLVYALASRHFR
Gli-Sufu antag – blocks Gli-Sufu signaling in a luciferase reporter; 340,000 tested, 0.74% active; Sufu-KO-LIGHT fibroblasts, Gli luciferase reporter luminescence; inhibition, % at 5 µM;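 active = inhibition above about 55%, limit read from the data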;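 note: 0% = DMSO-treated cells and 100% = wells with medium but no cells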
NR2E3 ag-2 – human photoreceptor-specific nuclear receptor agonism | inhibition of corepressor binding, % at 3.98 µM | 360,000 tested, 0.35% active | Q9Y5X4 | CHO-S Gal4-NCOR/VP16-NR2E3 two-hybrid, luciferase;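 active = inhibition above the mean of all tested compounds plus 3 SD, cut at about 70% in these data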;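 note: 0% = DMSO with NR2E3 transfected cells and 100% = cells lacking NR2E3 construct; higher means lower luciferase signal from less NR2E3 corepressor binding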
Jurkat NFkB inh – lowers PMA/ionomycin-induced NF-kB signal in Jurkat cells | PMA/ionomycin-induced NF-kB luciferase reporter, luminescence | inhibition, % at 4 µM | 330,000 tested, 0.53% active | AID 435003; in the data active = inhibition above about 50%
697 NFkB inh – lowers PMA/ionomycin-induced NF-kB signal in 697 B cells; 697 B-cell NF-kB luciferase reporter, 16 h; inhibition, % at 4 µM; 330,000 tested, 0.33% active; in the data active = inhibition above about 35%
Jurkat NFkB conf – inhibitors of the PMA/ionomycin-induced NF-kB reporter in Jurkat cells, retest | shares compounds with Jurkat NFkB inh | Jurkat NF-kB luciferase, 16 h | inhibition, % at 4 µM | 2,700 tested, 27% active | AID 435020;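 active = inhibition reaching about 45% at 4 µM in either replicate, limit read from the data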;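 note: plate controls were PMA/ionomycin stimulated DMSO wells for no effect and unstimulated DMSO wells for full effect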
Starred values were filed as active, the others as inactive; / = no result given. Only some compounds are listed: those with a hit (about 1.8% of all), similar ones and a draw of the others.

SMILES | NR2E3 ag-1 | GalR3 antagonist | Gli-Sufu antag | NR2E3 ag-2 | Jurkat NFkB inh | 697 NFkB inh | Jurkat NFkB conf
COc1cc(C2CC(=O)c3cnc(N4CCN(Cc5ccccc5)CC4)nc3C2)cc(OC)c1OC (configuration not stated) | 1.6 | 0.2 | -9.8 | -8.7 | 58.5* | -73.2 | 16.1
CC(C)(C)n1nc(C2CC2)c(Br)c1NC(=O)c1ccc(Cl)cc1 | / | -8.5 | / | / | / | / | /
COc1cccc(NC(=O)COC(=O)C2CCCCC2)c1 | / | 4.4 | -16.7 | 13.7 | -195.3 | 7.1 | 15.9
CCN(CC)S(=O)(=O)c1ccc(N/N=C/c2cc(OC)ccc2O)nc1 | 0.9 | -5.3 | 47.2 | -0.3 | 51.7* | -56.8 | -3.4
CCN(CC)c1ccc(/C=N/N=C(N)N)c(O)c1 | -8.6 | 3.6 | -2.2 | -37.2 | 76.6* | 15.9 | -5.6
COC(=O)CNC(=O)CN(c1ccc(OC)cc1OC)S(=O)(=O)c1ccccc1 | 1.9 | 1.7 | -9.0 | 3.0 | 0.5 | 14.2 | /
Cc1ccc(-n2nnnc2-c2cnc3ccc(Cl)cc3c2-c2ccccc2)cc1 | 2.1 | 2.0 | 4.6 | -21.8 | 58.6* | -7.4 | 21.9
COc1cccc(NC(=O)c2cnn(-c3ccccc3)c2C)c1 | -1.1 | -5.8 | -89.3 | -177.3 | -168.9 | -187.1 | -82.5
CCNC(=O)NC(=O)C(C)OC(=O)c1oc2ccc(OC)cc2c1C (configuration not stated) | -2.5 | -3.0 | 4.0 | 3.5 | 10.9 | 14.3 | /
COc1cc(C(=O)N(Cc2cc3cc(C)ccc3[nH]c2=O)CC2CCCO2)cc(OC)c1OC (configuration not stated) | 2.3 | 1.6 | -3.5 | -45.9 | -6.9 | -1.8 | /
COc1cc(F)ccc1Oc1cccc2c1S(=O)(=O)N(C1CC1)C[C@@H](COCc1ccccc1)O2 | / | -5.4 | / | / | / | / | /
Cc1ccccc1NS(=O)(=O)c1ccc(N2CCCC2=O)cc1 | 8.3 | -9.5 | -0.4 | -96.2 | 53.9* | -83.2 | 48.4
O=C(NC1CCCC1)[C@@H]1CCCN1C(=O)[C@@H](NS(=O)(=O)c1ccc(F)cc1F)C1CCCCC1 | / | -0.3 | / | / | / | / | /
COc1cccc(NC(=O)c2cc3cccc(OC)c3o/c2=N\O)c1 | 0.1 | / | / | / | -117.0 | -210.8 | /
Cn1ncc2c(O/N=C(\N)c3ccc(C(F)(F)F)cc3)ncnc21 | 1.7 | 0.5 | 4.5 | -2.3 | 78.2* | -61.6 | -0.2
CC(C)CC(=O)/C=C/n1c(=S)oc2ccccc21 | 1.3 | -2.1 | 8.4 | -17.5 | / | / | /
Cc1cccc(N=Nc2ccc(O)c3ncccc23)c1 | -0.6 | -3.9 | -2.0 | -21.8 | 89.6* | -78.6 | 39.7
O=C(NCc1ccccc1)[C@@H]1CCCN1C(=O)[C@H]1CCCN1C(=O)c1ccccc1Cl | / | -7.4 | / | / | / | / | /
COc1ccccc1C(=O)N1CCN(C(=O)[C@H]2O[C@@H](n3cnc(C(N)=O)n3)[C@H](O)[C@@H]2O)CC1 | / | -6.4 | / | / | / | / | /
Nc1ncc(-c2nnnn2-c2ccc(Cl)cc2)c(-c2ccc(Cl)cc2)n1 | 2.9 | -5.2 | 2.4 | -41.8 | 56.2* | -28.3 | 21.5
Cc1ccc(C(=O)Nc2ccc(-c3csc(C)n3)cc2)cc1 | -2.9 | -1.5 | -92.1 | -88.0 | -121.7 | -80.6 | /
CS(=O)(=O)N1CCN(c2ccccc2NC(=O)c2ccc3ccccc3c2)CC1 | 3.9 | -2.8 | 2.9 | -15.8 | -0.2 | -4.2 | /
COC(=O)c1nn(-c2cccc(C(F)(F)F)c2)ccc1=O | 0.1 | -6.8 | -1.8 | -23.0 | 0.4 | -2.1 | /
COc1ccc(NC(=O)Nc2nnc([C@H]3C[C@H](O)[C@@H](CO)O3)s2)cc1 | / | -7.0 | / | -3.4 | / | / | /
CN(C)NC1=CC(=[N+]2CCCC2)CC(C)(C)C1 | -0.2 | -4.3 | 0.6 | -7.7 | -0.6 | -4.8 | /
Cc1ccc(NC(=S)NNC(=S)Nc2ccc(C)cc2C)cc1 | 1.4 | -2.0 | 16.5 | 4.7 | 65.8* | -6.9 | -18.2
O=S(=O)(c1cccs1)N1CCCc2nc(-c3ccccc3)ccc21 | / | -5.8 | / | / | / | / | /

Source: PubChem BioAssay (several laboratories)
